The labels stand for the following.
B1: tRNA (parent)
chain: GUUCCGUUGGCGUAAUGGUAACGCGUCUCCCUCCUAAGGAGAAGACUGCGGGUUCGAGUCCCGUACGGAACG

Fewer inactive variants are shown than the library holds. Some results are limits rather than exact numbers.

Variants of B1 are the subject of the data set. As to the kind of experiment: yeast fitness relative to wild type (ratio to wild type); higher = fitter; tRNA-Arg(CCU), competitive growth, 37 C, YPD. The procedure, abridged:
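A pool of Saccharomyces cerevisiae strains, each with a tRNA-Arg(CCU) gene variant at the native genomic locus, was competed in YPD at 37°C for 24 hours across six parallel replicates. The variants had been chemically synthesised at a 3% per-site mutation rate over 69 sites, and gene amplicons before and after competition were read by 100-nucleotide paired-end sequencing. Darwinian fitness relative to wild type rested on changes in genotype frequencies. Genotypes required ≥ 100 starting reads, and estimates < 0.5 were set to 0.5.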
As to GUUCCGUUGGCGUAAUGGUAACGCGUCUCCCUCCUAAGGAGAAGACUGCCGGUUCGAGCCCCGUACGGAACG, the yeast fitness turned out to be 0.721.
As for GUUCCGUUGGCGUAAUGGUAACGCGUCUCCCUCCUAAGGAGAAGACUGCCGGUUCGAGUCUUGUACGGUACG, the yeast fitness is no more than 0.5.
Next, GUUCCGUUGGCGUAAUGGUAACGCGUCUCCCUCCUAAGGAGAAGACUGCGAGUUCGAGUCCCGUACGGUGCG: 0.543; GUUCCGUUGGCGUAAUGGUAACGCGUCUCCCUCCUAAGGAGAAGACUGCAGGUUCCAGUCCCAUACGGAACG: 0.561.
Next, GUUCCGUUGGCGUAAUGGUAACGCGUCUCCCUCCUAAGGAGAAGACUGCGAGUUCGAGUCCCGUACGGAACG: 0.917; GUUCCGUUGGCGUAAUGGUAACGCGUCUCCCUCCUAAGGAGAAGACUGCCGGUCCGAGUCCGGUACGGAACG: 0.622; GUUCCGUUGGCGUAAUGGUAACGCGUCUCCCUCCUAAGGAGAAGACUGCCGGAUCGUGUCCCGUUCGGAACG: 0.57.
For GUUCCGUUGGCGUAAUGGUAACGCGUCUCCCUCCUAAGGAGAAGACUGCAGGCUCGAGUCCAGUACGGUACG, the yeast fitness turned out to be 0.517.
GUUCCGUUGGCGUAAUGGUAACGCGUCUCCCUCCUAAGGAGAAGACUGCGAGUUCGGGUCCCGUACGGAACG: the yeast fitness was 0.819.
Regarding GUUCCGUUGGCGUAAUGGUAACGCGUCUCCCUCCUAAGGAGAAGACUGCGAGUUCGAGUCCCGUCCGGAACG, the yeast fitness was 0.75.
On to GUUCCGUUGGCGUAAUGGUAACGCGUCUCCCUCCUAAGGAGAAGACUGCGAGUUCGAGUCCCGUGCGGAACG, for which the yeast fitness worked out at 0.852.
GUUCCGUUGGCGUAAUGGUAACGCGUCUCCCUCCUAAGGAGAAGACUGCGAGUUCGAGUCCCGUUCGGAACG: the yeast fitness came to 0.66.
With GUUCCGUUGGCGUAAUGGUAACGCGUCUCCCUCCUAAGGAGAAGACUGCAGGUUCAAGUCCGGUACGGAUCG, the yeast fitness was no more than 0.5.
As to GUUCCGUUGGCGUAAUGGUAACGCGUCUCCCUCCUAAGGAGAAGACUGCGAGUUGGAGUCCCGUACGCAACG, the yeast fitness is no more than 0.5.
Under GUUCCGUUGGCGUAAUGGUAACGCGUCUCCCUCCUAAGGAGAAGACUGCGAGUUUGAAUCCCGUACGGAACG stands 0.606; under GUUCCGUUGGCGUAAUGGUAACGCGUCUCCCUCCUAAGGAGAAGACUGCGAGUUUGAGUCCCGUACGGAACG, 0.633; under GUUCCGUUGGCGUAAUGGUAACGCGUCUCCCUCCUAAGGAGAAGACUGCCGGUUCGUGUCCCGUACGGAACG, 0.63.
As to GUUCCGUUGGCGUAAUGGUAACGCGUCUCCCUCCUAAGGAGAAGACUGCUGGUUCGAGUCCCGUACAGAACG, the yeast fitness was 0.821.
Next, GUUCCGUUGGCGUAAUGGUAACGCGUCUCCCUCCUAAGGAGAAGACUGCGAGUUCGCGUCCCGUAUGGAACG: 0.59.
Next, GUUCCGUUGGCGUAAUGGUAACGCGUCUCCCUCCUAAGGAGAAGACUGCAGGUACGAGUCCCGUACGGAACG: 0.705.
Regarding GUUCCGUUGGCGUAAUGGUAACGCGUCUCCCUCCUAAGGAGAAGACUGCCGGUUCGAGUCCCAUACGGAACG, the yeast fitness turned out to be 0.773.
For GUUCCGUUGGCGUAAUGGUAACGCGUCUCCCUCCUAAGGAGAAGACUGCGAGUUCGGGUCCCGUGUGGAACG, the yeast fitness is no more than 0.5.
On to GUUCCGUUGGCGUAAUGGUAACGCGUCUCCCUCCUAAGGAGAAGACUGCGAGUUCGCGCCCCGUACGGAACG, for which the yeast fitness was no more than 0.5.
On to GUUCCGUUGGCGUAAUGGUAACGCGUCUCCCUCCUAAGGAGAAGACUGCCGGUUCGAGUCCUGUACGGAACG, for which the yeast fitness was found to be 0.963.
Next, GUUCCGUUGGCGUAAUGGUAACGCGUCUCCCUCCUAAGGAGAAGACUGCCGGUUCGAGUCCGGUACGGAACG: 0.965; GUUCCGUUGGCGUAAUGGUAACGCGUCUCCCUCCUAAGGAGAAGACUGCAGUUUCGAGUCCCGUACCGAACG: no more than 0.5; GUUCCGUUGGCGUAAUGGUAACGCGUCUCCCUCCUAAGGAGAAGACUGCGAGUUCGAGUCCCGUAAGGAACG: 0.555.
Next, GUUCCGUUGGCGUAAUGGUAACGCGUCUCCCUCCUAAGGAGAAGACUGCGAGUUCGAGUCCCGUAUGGAACG: 0.82.
Next, GUUCCGUUGGCGUAAUGGUAACGCGUCUCCCUCCUAAGGAGAAGACUGCUGGUUCGAGGCCCGUACGGAACG: 0.796; GUUCCGUUGGCGUAAUGGUAACGCGUCUCCCUCCUAAGGAGAAGACUGCGAGUUCGAGUCCGGUAUGGAACG: no more than 0.5; GUUCCGUUGGCGUAAUGGUAACGCGUCUCCCUCCUAAGGAGAAGACUGCUGGUUCGAGUCCCGUACGGUACG: 1.02.
Regarding GUUCCGUUGGCGUAAUGGUAACGCGUCUCCCUCCUAAGGAGAAGACUGCGAGUUCGAGUCCUGUACGGAACG, the yeast fitness stood at 0.763.
With GUUCCGUUGGCGUAAUGGUAACGCGUCUCCCUCCUAAGGAGAAGACUGCGAGUUCGAGUCCGGUACGGAACG, the yeast fitness stood at 0.621.
On to GUUCCGUUGGCGUAAUGGUAACGCGUCUCCCUCCUAAGGAGAAGACUGCGAGUUCGAGUCCAGUACGGAACG, for which the yeast fitness was 0.561.
Next, GUUCCGUUGGCGUAAUGGUAACGCGUCUCCCUCCUAAGGAGAAGACUGCCGGUUCGAGUCGCGUACGGACCG: no more than 0.5; GUUCCGUUGGCGUAAUGGUAACGCGUCUCCCUCCUAAGGAGAAGACUGCCGGCACGAGUCCCGUACGGAACG: no more than 0.5.
Turning to GUUCCGUUGGCGUAAUGGUAACGCGUCUCCCUCCUAAGGAGAAGACUGCCGGUCCGGGUCCCGUACGGAACG, the yeast fitness was no more than 0.5.
GUUCCGUUGGCGUAAUGGUAACGCGUCUCCCUCCUAAGGAGAAGACUGCCAGUUCGAGUCCUGUACGGAACG: the yeast fitness was no more than 0.5.
For GUUCCGUUGGCGUAAUGGUAACGCGUCUCCCUCCUAAGGAGAAGACUGCAGGUUCGAGCCCCGUACGGAACG, the yeast fitness came out at 0.863.
Regarding GUUCCGUUGGCGUAAUGGUAACGCGUCUCCCUCCUAAGGAGAAGACUGCAGGUUCGAGGCCCGUACGGAACG, the yeast fitness is 0.846.
Under GUUCCGUUGGCGUAAUGGUAACGCGUCUCCCUCCUAAGGAGAAGACUGCAGGUUCGAGUCCCGUACCGAACG stands 0.743; under GUUCCGUUGGCGUAAUGGUAACGCGUCUCCCUCCUAAGGAGAAGACUGCAGGUUCGAGUCCCGUACAGAACG, 0.818.
Under GUUCCGUUGGCGUAAUGGUAACGCGUCUCCCUCCUAAGGAGAAGACUGCCGGUUCGAGUCCCGUAAGGAACG stands 0.657; under GUUCCGUUGGCGUAAUGGUAACGCGUCUCCCUCCUAAGGAGAAGACUGCCGGUUCGAGUCCCGUAUGGAACG, 0.596; under GUUCCGUUGGCGUAAUGGUAACGCGUCUCCCUCCUAAGGAGAAGACUGCUGGUUCGAGUCCCGUACGGAACG, 0.961.
Next, GUUCCGUUGGCGUAAUGGUAACGCGUCUCCCUCCUAAGGAGAAGACUGCCGGUUCGAGUCCCGUACGGAACG: 0.844; GUUCCGUUGGCGUAAUGGUAACGCGUCUCCCUCCUAAGGAGAAGACUGCCAGUUUGAGUCCCGUACGGAACG: 0.549.
Consider GUUCCGUUGGCGUAAUGGUAACGCGUCUCCCUCCUAAGGAGAAGACUGCCGGUUAGAGUACCGUACGGAACG, for which the yeast fitness is no more than 0.5.
Under GUUCCGUUGGCGUAAUGGUAACGCGUCUCCCUCCUAAGGAGAAGACUGCCGGUUCGAGUACCGUACGGAACG stands no more than 0.5; under GUUCCGUUGGCGUAAUGGUAACGCGUCUCCCUCCUAAGGAGAAGACUGCCGGUUCGACUCCCGUACGGAACG, 0.722.
In the case of GUUCCGUUGGCGUAAUGGUAACGCGUCUCCCUCCUAAGGAGAAGACUGCAGGUUCGAGUCCCGUACGCAACG, the yeast fitness was determined as 0.635.
Next, GUUCCGUUGGCGUAAUGGUAACGCGUCUCCCUCCUAAGGAGAAGACUGCGAGUUCGAGUCCCGUACGGAUCG: 0.935; GUUCCGUUGGCGUAAUGGUAACGCGUCUCCCUCCUAAGGAGAAGACUGCUGGUUCGAGUCCCGUGCGGACCG: 0.59; GUUCCGUUGGCGUAAUGGUAACGCGUCUCCCUCCUAAGGAGAAGACUGCUGGUUCGAGUCACGUACGGAACG: no more than 0.5.
Consider GUUCCGUUGGCGUAAUGGUAACGCGUCUCCCUCCUAAGGAGAAGACUGCUGGUUCGAGUCCUGUACGGCACG, for which the yeast fitness came out at 0.661.
Next, GUUCCGUUGGCGUAAUGGUAACGCGUCUCCCUCCUAAGGAGAAGACUGCCGGUUCGAAUCCCGUAUGGAACG: 0.538; GUUCCGUUGGCGUAAUGGUAACGCGUCUCCCUCCUAAGGAGAAGACUGCAGGUUCAAGUCCCGUACGGCACG: 0.706.
Take GUUCCGUUGGCGUAAUGGUAACGCGUCUCCCUCCUAAGGAGAAGACUGCGAGUUUGAGUCCCGUUCGGAACG: the yeast fitness was no more than 0.5.
GUUCCGUUGGCGUAAUGGUAACGCGUCUCCCUCCUAAGGAGAAGACUGCGAGUUCGAGUCACGUACGGAACG: the yeast fitness is 0.536.
Next, GUUCCGUUGGCGUAAUGGUAACGCGUCUCCCUCCUAAGGAGAAGACUGCGAGUUCGAGUCUCGUACGGAACG: 1.11; GUUCCGUUGGCGUAAUGGUAACGCGUCUCCCUCCUAAGGAGAAGACUGCGAGUUCGAGUCGCGUACGGAACG: 0.588; GUUCCGUUGGCGUAAUGGUAACGCGUCUCCCUCCUAAGGAGAAGACUGCCGCUUCGAGUCCCGUACGGAACG: 0.562.
GUUCCGUUGGCGUAAUGGUAACGCGUCUCCCUCCUAAGGAGAAGACUGCGAGUUCGAGUCCCGUACGGUACG: the yeast fitness is 0.738.
GUUCCGUUGGCGUAAUGGUAACGCGUCUCCCUCCUAAGGAGAAGACUGCCGGUUCGAGUCCCGCACGGAACG: the yeast fitness worked out at 0.967.
GUUCCGUUGGCGUAAUGGUAACGCGUCUCCCUCCUAAGGAGAAGACUGCCGGUUCGAUUCCCGUACGUGACG: the yeast fitness worked out at 0.508.
Next, GUUCCGUUGGCGUAAUGGUAACGCGUCUCCCUCCUAAGGAGAAGACUGCCGGCUUGAGUCCCGUACGGAACG: 0.528; GUUCCGUUGGCGUAAUGGUAACGCGUCUCCCUCCUAAGGAGAAGACUGCGAGUUCGAGUCACGUAAGGAACG: no more than 0.5.
GUUCCGUUGGCGUAAUGGUAACGCGUCUCCCUCCUAAGGAGAAGACUGCGAGUUCGAGUCUCGUAGGGAACG: the yeast fitness is no more than 0.5.
Under GUUCCGUUGGCGUAAUGGUAACGCGUCUCCCUCCUAAGGAGAAGACUGCAGGUUCCAGUCCCGUACGGAACG stands 0.635; under GUUCCGUUGGCGUAAUGGUAACGCGUCUCCCUCCUAAGGAGAAGACUGCAGGUUCAAGUCCCGUACGGAACG, 1.04; under GUUCCGUUGGCGUAAUGGUAACGCGUCUCCCUCCUAAGGAGAAGACUGCCGGUUCGAGUCCCGUACGGAUCG, 0.875.
Under GUUCCGUUGGCGUAAUGGUAACGCGUCUCCCUCCUAAGGAGAAGACUGCCGGUUCGAGUCCCGUACGGAGCG stands 0.681; under GUUCCGUUGGCGUAAUGGUAACGCGUCUCCCUCCUAAGGAGAAGACUGCCCGUUCAAGUCCCGUACGGAACG, 0.602; under GUUCCGUUGGCGUAAUGGUAACGCGUCUCCCUCCUAAGGAGAAGACUGCCGGUUCGUGUCACGUACGGAACG, no more than 0.5.
GUUCCGUUGGCGUAAUGGUAACGCGUCUCCCUCCUAAGGAGAAGACUGCCGGUUCGAGUCCCGUCCGGAACG: the yeast fitness worked out at 0.602.

The values are drawn from the RNAGym collection of RNA variant scans (doi:10.1126/science.aae0568).
